This is an account of results in ChEMBL document CHEMBL6177922, “Antibacterial activity of the structurally novel C-2 amine-substituted analogues based on quinoxaline” (RSC Med Chem, 2025).

In one series the test system is Bacillus subtilis. As to the kind of experiment: Antibacterial activity against drug sensitive Bacillus subtilis 168 assessed as reduction in bacterial growth by broth microdilution method. It is filed as functional. In a few lines: (§1)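 MICs were determined by standard twofold serial broth microdilution in lysogeny broth (LB) medium.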
For orientation: Dilution methods test growth across graded concentrations, often in twofold steps.

Series [1] deals with Escherichia coli. As to the kind of experiment: Antibacterial activity against drug sensitive Escherichia coli DH5alpha assessed as reduction in bacterial growth by broth microdilution method. Type of series: functional. In a few lines:
as §1

Series [2] deals with Staphylococcus aureus. In words: Antibacterial activity against methicillin-resistant Staphylococcus aureus USA300 assessed as reduction in bacterial growth by broth microdilution method. Type of series: functional. In a few lines: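 Twofold serial dilution (microdilution) MIC in lysogeny broth (LB) medium against drug-resistant strains: MRSA USA300, vancomycin-resistant Enterococci, Klebsiella pneumoniae.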

Series [3] concerns Staphylococcus aureus. In words: Drug resistance, ratio of MIC for Staphylococcus aureus after 15 days to MIC for Staphylococcus aureus after initial exposure. Type of series: functional. The settings on record: time 15 day. The method in brief: (§2)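 Resistance development: MRSA serially subcultured in fresh medium starting from the initial MIC. MIC reassessed every 24 h over 24 days, alongside a reference antibiotic given in twofold dilutions.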

In series [4] the test system is Staphylococcus aureus. In words: Antibacterial activity against methicillin-resistant Staphylococcus aureus measured for 15 days. It is filed as functional, organism-based. The settings on record: time 15.0 day. In a few lines: as §2
Series [5] relates to Staphylococcus aureus. As to the kind of experiment: Antibacterial activity against methicillin-resistant Staphylococcus aureus measured for 9 days. Type of series: functional, organism-based. The following applies: time 9.0 day. In a few lines:
as §2

The subject of series [6] is Escherichia coli. In words: Antibacterial activity against Escherichia coli measured for 9 days. The following applies: time 9.0 day. It is filed as functional, organism-based. In a few lines:
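E. coli was serially subcultured in fresh medium, starting from the initial MIC. The MIC was redetermined every 24 h. A reference antibiotic was tested in parallel by twofold dilution. The regimen ran for 24 days in total.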

The test system of series [7] is Staphylococcus aureus. As to the kind of experiment: Bactericidal activity against methicillin-resistant Staphylococcus aureus assessed as reduction in colony forming unit at 3 times MIC […] by time kill assay. Type of series: functional.
The test system of series [8] is Staphylococcus aureus. In words: Bactericidal activity against methicillin-resistant Staphylococcus aureus at 2 times MIC incubated for 24 hrs by time kill assay. Type of series: functional, organism-based. The method in brief:
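Time-kill: MRSA grown 24 h at 37 °C, adjusted to ~2 × 10^6 CFU mL-1, exposed at 2× or 3× MIC with shaking at 37 °C. Aliquots taken at 0.5–13 h, serially diluted 10-fold in PBS, plated on Mueller–Hinton agar, counted after 24 h at 37 °C. Duplicate.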

Series [9] has as its system Escherichia coli. In words: Bactericidal activity against Escherichia coli at 2 to 3 times MIC incubated for 24 hrs by time kill assay. Type of series: functional, organism-based.
Series [10] deals with Escherichia coli. In words: Bactericidal activity against Escherichia coli assessed as inhibition of bacterial growth at 3 times MIC incubated for 24 hrs by time kill assay. It is filed as functional, organism-based. The method in brief:
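Time-kill assay: E. coli was precultured for […] at 37 °C and adjusted to about 2 × 10^6 CFU mL−1. It was exposed to 3× MIC at 37 °C with shaking. Samples were taken at 0.5–13 h, serially 10-fold diluted in PBS and plated on Mueller–Hinton agar, and colonies were counted after 24 h at 37 °C. Run in duplicate.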

Series [11] in a line: Cytotoxicity against human HK-2 cells assessed as inhibition of cell growth incubated for 24 hrs by MTT assay. Type of series: toxicity, cell-based. The method in brief:
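MTT assay with 24 h exposure of cells to the samples. IC50 is the concentration giving 50% growth inhibition, reported as mean ± S.D. of three independent experiments.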
In general terms: Formazan colour is commonly taken as a measure of viable cells.

The test system of series [12] is Staphylococcus aureus. In words: Antibiofilm activity against Methicillin-resistant Staphylococcus aureus assessed as reduction in number of viable cells at 8 times MIC incubated for 24 hrs. Type of series: functional, organism-based.
In series [13] the test system is Staphylococcus aureus. In words: Antibiofilm activity against Methicillin-resistant Staphylococcus aureus assessed as reduction in number of viable cells at 16 times MIC incubated for 24 hrs. Type of series: functional, organism-based.
The subject of series [14] is Staphylococcus aureus. As to the kind of experiment: Antibiofilm activity against Methicillin-resistant Staphylococcus aureus assessed as reduction in number of viable cells at 2 times MIC incubated for 24 hrs. It is filed as functional, organism-based. The method in brief:
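Biofilm eradication: mid-log MRSA at 2 × 10^6 CFU mL-1 grown 48 h to form biofilms, then washed with PBS. Biofilms exposed to compound at MIC, 2× or 3× MIC for 24 h; medium-only control. Biofilms dispersed with trypsin–EDTA, serial 10-fold dilutions plated, colonies counted after 24 h, expressed as log10 CFU mL-1.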

Series [15] relates to Escherichia coli. As to the kind of experiment: Antibiofilm activity against Escherichia coli assessed as reduction in number of viable cells at 4 times MIC incubated for 24 hrs. It is filed as functional, organism-based. In a few lines: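 E. coli was grown to mid-log phase and adjusted to 2 × 10^6 CFU mL−1. Biofilms were grown for 48 h, then the spent medium was removed and loose cells were washed off with PBS. Compound was added at MIC, 2× MIC or 4× MIC for 24 h, with a sterile-medium control. Biofilms were dispersed with trypsin–EDTA, 10-fold dilutions were plated, and colonies were counted after 24 h as log10 CFU mL−1.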

Series [16] relates to Staphylococcus aureus. In words: Antibacterial activity against methicillin-resistant Staphylococcus aureus assessed as reduction in viable bacterial count at 2 to 4 times MIC measured after 18 hrs. It is filed as functional, organism-based.
Series [17] relates to Staphylococcus aureus. As to the kind of experiment: Antibacterial activity against methicillin-resistant Staphylococcus aureus assessed as reduction in viable bacterial count measured after 18 hrs. It is filed as functional, organism-based.
For series [18], the system named is Staphylococcus aureus. As to the kind of experiment: Antibacterial activity against methicillin-resistant Staphylococcus aureus assessed as effect on viable bacterial growth measured after 24 hrs. It is filed as functional, organism-based.
A short description of series [19]: Plasma protein binding in dog assessed as unbound fraction measured after 4 hrs by rapid equilibrium dialysis based LC-MS/MS analysis. It is filed as ADME, cell-free, Canis lupus familiaris. In a few lines: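 Rapid equilibrium dialysis of dog plasma against PBS pH 7.4 across an 8000 MWCO membrane. A 10 mM stock was diluted 1:50 with water and added to the plasma side, with sarolaner as control. Plates were shaken for 4 h at 37 °C. Proteins were precipitated with ACN and both chambers quantified by LC-MS/MS. % free = buffer/plasma concentration × 100; % bound = 100 − % free. n = 4.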
On the technique in general: In equilibrium dialysis only unbound substance equilibrates across the membrane.

Series [20] concerns Cell membrane. In words: Induction of cell membrane permeabilization in methicillin-resistant Staphylococcus aureus assessed as increase in fluorescence intensity at 3 times MIC incubated for 8 hrs by PI staining based confocal laser scanning microscopic analysis. Type of series: subcellular. In a few lines:
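Log-phase MRSA washed in PBS (10 mM, pH 7.2) and resuspended at 2 × 10^6 CFU mL-1 (OD600 0.2–0.4). Treated at 3× MIC for 8 h at 37 °C, PBS control. Stained with SYTO 9/propidium iodide 30 min in the dark, imaged by confocal laser scanning microscopy. Duplicate.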

Series [21] deals with Cell membrane. In words: Induction of cell membrane permeabilization in Escherichia coli assessed as increase in fluorescence intensity at 3 times MIC incubated for 8 hrs by PI staining based confocal laser scanning microscopic analysis. Type of series: subcellular. In a few lines:
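Log-phase E. coli was washed and resuspended in PBS (10 mM, pH 7.2) at 2 × 10^6 CFU mL−1 (OD600 0.2–0.4). Cells were treated with 3× MIC for 8 h at 37 °C, with a PBS control, then stained with SYTO 9 and PI for 30 min in the dark and imaged by confocal microscopy. Run in duplicate.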

Series [22] concerns Staphylococcus aureus. As to the kind of experiment: Antibacterial activity against methicillin-resistant Staphylococcus aureus infected in Kunming mouse corneal infection model assessed as reduction in viable bacterial count at 6 mg/ml, TOP administered 3 times daily for 1 week. Type of series: functional, organism-based. The settings on record: time 1.0 weeks. The method in brief: (§3)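 Corneal infection model: male and female Kunming mice (~20 g) immunosuppressed with daily i.p. cyclophosphamide for 3 days. Anesthetized with i.p. avertin (400 mg kg-1), corneas abraded and given 20 μL MRSA (6 × 10^7 CFU mL-1). From 24 h post-infection, treated by topical smear three times daily for one week. Controls: 5% glucose and 5% vancomycin. Six mice per group. Corneal viable counts measured.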

Series [23] concerns Staphylococcus aureus. In words: Antibacterial activity against methicillin-resistant Staphylococcus aureus infected in Kunming mouse corneal infection model assessed as reduction in viable bacterial count at 3 mg/ml, TOP administered 3 times daily for 1 week. Type of series: functional, organism-based. The following applies: time 1.0 weeks. The method in brief:
as §3

Converted amounts (≈) assume the structure as drawn. The source made the active and inactive calls. Where only a bound is given, the exact number is not on record here.

What is called MIC is the smallest concentration in the dilution series that meets the test's criterion for growth inhibition. Usually IC50 stands for the concentration at which inhibition is half-maximal. As a reminder, the fraction unbound is the share of the substance not bound to proteins or other matrix.

`CC(C)(C)c1ccc(CCNc2nc3ccccc3nc2N)cc1`: the MIC was 8 µg/mL (≈ 25 µM) in the series on Bacillus subtilis, 4 µg/mL (≈ 12.5 µM) in the series on Escherichia coli [1] and 8 µg/mL (≈ 25 µM) in the series on Staphylococcus aureus [2]. For the same compound, the Ratio in the series with Staphylococcus aureus [3] was found to be 3. Also, the outcome in the series with Staphylococcus aureus [4], in the series on Staphylococcus aureus [5], in the series with Escherichia coli [6], in the series on Escherichia coli [10], with Staphylococcus aureus [12] and with Staphylococcus aureus [13] was Active. In addition, the outcome in the series with Staphylococcus aureus [14], with Escherichia coli [15], with Staphylococcus aureus [16], with Staphylococcus aureus [18] and in the series on Staphylococcus aureus [22] was Active. Besides, the Activity with Staphylococcus aureus [7] is over 6 log10CFU/ml; with Staphylococcus aureus [17], “Dose-dependent-effect”. The outcome in the series on Staphylococcus aureus [8], with Escherichia coli [9], in the series on Cell membrane [20], in the series on Cell membrane [21] and in the series on Staphylococcus aureus [23] was inactive. Moreover, the half-inhibitory concentration (IC50) at 24 h in [11] amounted to 146 µg/mL (≈ 454 µM). The unbound share (fraction unbound) at 4 h in [19] came out at 0.0731.
